Assay results from ChEMBL document CHEMBL4622842, “Optimization and biological evaluation of imidazopyridine derivatives as a novel scaffold for γ-secretase modulators with oral efficacy against cognitive deficits in Alzheimer's disease model mice” (Bioorg Med Chem, 2020).
Activity calls are given as the source filed them. The calls are words filed in the database; no cut-off is given here.

Tests used:
Mus musculus = assay: Antialzheimer activity in transgenic Tg2576 mouse assessed as improvement of spatial memory impairment at 2 and 6 mg/kg, po administered daily for 8 weeks measured after 3 hrs on day 8 by Y-maze test; type: functional, organism-based; conditions: in the assay text read “8 days” for “8 weeks”
Outline: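 Female Tg2576 mice, 6 months old, nonfasted (n = 5 or 6), dosed orally once daily for 8 days at 0.6, 2.0, 6.0 or 20 mg/kg as a suspension in 0.5% methyl cellulose. Three hours after the day-8 dose, each mouse started at the end of one arm of a three-arm Y-maze and explored freely for 8 min. Spontaneous alternation was scored; animals with <10 total arm entries were excluded. Student's t-test vs vehicle.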

[1] = Ratio of drug concentration in brain of Sprague-Dawley rat at 30 mg/kg, po to IC50 of gamma-secretase in human SK-N-BE cells; type: ADME, organism-based; conditions: in vivo
[2] = Ratio of drug concentration in brain to blood of Sprague-Dawley rat at 30 mg/kg, po measured after 3 hrs by LC/MS-MS analysis; type: ADME, organism-based; conditions: brain and blood
Outline: (§1)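 Nonfasted 6-week-old male SD rats (n = 2 or 3) received a single oral dose of 10 or 30 mg/kg as a suspension in 0.5% (w/v) methylcellulose. Plasma and brain were sampled 3 h post-dose, proteins were precipitated with acetonitrile, and drug was quantified by LC-MS/MS. Values are the mean of two or three rats. The brain/plasma ratio was taken from these concentrations.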

Rattus norvegicus [3] = assay: Reduction in amyloid beta 42 production in Sprague-Dawley rat brain at 30 mg/kg, po measured after 3 to 4 hrs by ELISA relative to control; type: functional
Outline: (§2)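 Nonfasted 6-week-old male SD rats (n = 4 or 5) given a single oral dose of 10 or 30 mg/kg in 0.5% (w/v) methylcellulose. Blood and brain were taken under isoflurane 3 h post-dose (4 h for some entries). Hippocampus was sonicated in 10 volumes of TBS pH 7.4 with protease inhibitors and spun at 100,000g, 4 °C, 1 h. Aβx-42 in supernatant and plasma measured by ELISA; Student's t-test vs vehicle.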

[4] = Drug concentration in plasma of Sprague-Dawley rat at 30 mg/kg, po measured after 3 hrs by LC/MS-MS analysis; type: ADME, organism-based; outline: as §1
Cytochrome P450 2D6 = Cytochrome P450 2D6 (Homo sapiens, UniProt P10635); assay: Inhibition of human recombinant CYP2D6 assessed as reduction in metabolite formation using AMMC as substrate incubated for 20 mins by fluorescence assay; type: ADME
Outline: (§3)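 Recombinant human CYP with co-factors, fluorogenic substrate, potassium phosphate buffer pH 7.4 and test compound at 0.31–20 μM, incubated at 37 °C. Substrates and incubation times: CYP1A2, 5 μM CEC, 20 min; CYP2C9, 75 μM MFC, 30 min; CYP2C19, 25 μM CEC, 20 min; CYP2D6, AMMC, 20 min. Stopped with Tris base/acetonitrile; metabolite read by fluorescence. IC50 is the mean of duplicates.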

Rattus norvegicus [5] = assay: Reduction in amyloid beta 42 production in Sprague-Dawley rat plasma at 10 mg/kg, po measured after 3 to 4 hrs by ELISA relative to control; type: functional; outline: as §2
Rattus norvegicus [6] = assay: Reduction in amyloid beta 42 production in Sprague-Dawley rat plasma at 30 mg/kg, po measured after 3 to 4 hrs by ELISA relative to control; type: functional; outline: as §2
[7] = Ratio of drug concentration in brain to blood of Sprague-Dawley rat at 10 mg/kg, po measured after 3 hrs by LC/MS-MS analysis; type: ADME, organism-based; conditions: brain and blood; outline: as §1
[8] = Drug concentration in plasma of Sprague-Dawley rat at 10 mg/kg, po measured after 3 hrs by LC/MS-MS analysis; type: ADME, organism-based; outline: as §1
[9] = Ratio of drug concentration in plasma of Sprague-Dawley rat at 10 mg/kg, po to IC50 of gamma-secretase in human SK-N-BE cells; type: ADME, organism-based; conditions: in vivo
Rattus norvegicus [10] = assay: Reduction in amyloid beta 42 production in Sprague-Dawley rat brain at 10 mg/kg, po measured after 3 to 4 hrs by ELISA relative to control; type: functional; outline: as §2
Cytochrome P450 1A2 = biological target: T1, Cytochrome P450 1A2 (Homo sapiens, UniProt P05177); assay: Inhibition of human recombinant CYP1A2 assessed as reduction in metabolite formation using CEC as substrate incubated for 20 mins by fluorescence assay; type: ADME; outline: as §3
T1 sequence (P05177 whole entry): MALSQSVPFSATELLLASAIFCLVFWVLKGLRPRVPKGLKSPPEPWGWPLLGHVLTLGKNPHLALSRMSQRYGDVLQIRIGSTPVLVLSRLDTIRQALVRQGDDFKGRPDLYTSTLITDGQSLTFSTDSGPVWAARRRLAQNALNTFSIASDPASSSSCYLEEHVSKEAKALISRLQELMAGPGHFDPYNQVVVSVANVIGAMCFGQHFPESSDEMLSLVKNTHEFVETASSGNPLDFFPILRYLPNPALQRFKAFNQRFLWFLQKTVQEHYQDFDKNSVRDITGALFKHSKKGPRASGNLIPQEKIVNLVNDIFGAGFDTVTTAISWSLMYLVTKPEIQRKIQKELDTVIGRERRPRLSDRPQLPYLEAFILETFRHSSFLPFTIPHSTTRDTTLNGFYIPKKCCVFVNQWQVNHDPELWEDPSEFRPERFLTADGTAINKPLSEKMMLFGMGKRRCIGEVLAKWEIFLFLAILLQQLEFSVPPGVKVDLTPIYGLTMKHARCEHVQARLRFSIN

[11] = Ratio of drug concentration in plasma of Sprague-Dawley rat at 30 mg/kg, po to IC50 of gamma-secretase in human SK-N-BE cells; type: ADME, organism-based; conditions: in vivo
Gamma-secretase = assay: Inhibition of gamma-secretase in human SK-N-BE cells assessed as decrease in amyloid beta 42 production treated for 6 hrs by ELISA; type: cell-based
Outline: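 SK-N-BE(2) human neuroblastoma cells grown in RPMI1640 with 10% FBS and penicillin/streptomycin, plated in 96-well plates overnight, then exposed to a range of drug concentrations in 0.5% DMSO for 6 h. Medium Aβ1-42 was measured by sandwich ELISA (44A3 capture, biotin-82E1 detection, streptavidin-HRP, TMB). Total Aβ was measured by ELISA kit. Mean of two wells.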

CYP3A4 [12] = biological target: T2, CYP3A4 (Homo sapiens, UniProt P08684); assay: Inhibition of CYP3A4 in human liver microsome assessed as enzyme residual activity pre-incubated for 0 min followed by midazolam addition incubated for 20 mins by LC-MS/MS analysis relative to control; type: ADME; conditions: liver microsomes, probe midazolam, read-out: INH
Outline: (§4)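 Human liver microsomes at 0.1 mg protein/mL with 1 mM NADPH, 0.1 mM EDTA, 100 mM Na+-K+ phosphate pH 7.4 and 5 μM test compound, preincubated 0 or 30 min at 37 °C. Started with 1.5 μM midazolam, run 20 min, stopped with 80% acetonitrile containing internal standard. Peak-area ratios with compound vs without gave residual activity; mean of duplicates.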

[13] = Ratio of drug concentration in brain of Sprague-Dawley rat at 10 mg/kg, po to IC50 of gamma-secretase in human SK-N-BE cells; type: ADME, organism-based; conditions: in vivo
[14] = Intrinsic clearance in rat liver microsomes at 0.2 uM incubated upto 45 mins by LC/MS-MS analysis; type: ADME, Microsome; conditions: for CLint scaled at 0.2 µM: liver microsomes
Outline: (§5)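 Test compound at 0.2 μM incubated at 37 °C with pooled rat or mouse liver microsomes (0.2 mg protein/mL), 1 mM NADPH and 0.1 mM EDTA in 100 mM Na+-K+ phosphate, pH 7.4. Samples taken at 0, 15, 30 and 45 min; compound/internal-standard peak areas measured by LC-MS/MS to calculate CLint (mL/min/kg). Mean of duplicate experiments.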

[15] = Drug concentration in brain of Sprague-Dawley rat at 30 mg/kg, po measured after 3 hrs by LC/MS-MS analysis; type: ADME, organism-based; conditions: in vivo; outline: as §1
Cytochrome P450 2C9 = Cytochrome P450 2C9 (Homo sapiens, UniProt P11712); assay: Inhibition of human recombinant CYP2C9 assessed as reduction in metabolite formation using MFC as substrate incubated for 30 mins by fluorescence assay; type: ADME; outline: as §3
[16] = Drug concentration in brain of Sprague-Dawley rat at 10 mg/kg, po measured after 3 hrs by LC/MS-MS analysis; type: ADME, organism-based; conditions: in vivo; outline: as §1
CYP3A4 [17] = biological target: T2, CYP3A4; assay: Inhibition of CYP3A4 in human liver microsome assessed as enzyme residual activity pre-incubated for 30 min followed by midazolam addition incubated for 20 mins by LC-MS/MS analysis relative to control; type: ADME; conditions: liver microsomes, probe midazolam, read-out: INH; outline: as §4
Cytochrome P450 2C19 = Cytochrome P450 2C19 (Homo sapiens, UniProt P33261); assay: Inhibition of human recombinant CYP2C19 assessed as reduction in metabolite formation using CEC as substrate incubated for 20 mins by fluorescence assay; type: ADME; outline: as §3
[18] = Intrinsic clearance in mouse liver microsomes at 0.2 uM incubated upto 45 mins by LC/MS-MS analysis; type: ADME, Microsome; outline: as §5

T2 sequence (P08684 whole entry): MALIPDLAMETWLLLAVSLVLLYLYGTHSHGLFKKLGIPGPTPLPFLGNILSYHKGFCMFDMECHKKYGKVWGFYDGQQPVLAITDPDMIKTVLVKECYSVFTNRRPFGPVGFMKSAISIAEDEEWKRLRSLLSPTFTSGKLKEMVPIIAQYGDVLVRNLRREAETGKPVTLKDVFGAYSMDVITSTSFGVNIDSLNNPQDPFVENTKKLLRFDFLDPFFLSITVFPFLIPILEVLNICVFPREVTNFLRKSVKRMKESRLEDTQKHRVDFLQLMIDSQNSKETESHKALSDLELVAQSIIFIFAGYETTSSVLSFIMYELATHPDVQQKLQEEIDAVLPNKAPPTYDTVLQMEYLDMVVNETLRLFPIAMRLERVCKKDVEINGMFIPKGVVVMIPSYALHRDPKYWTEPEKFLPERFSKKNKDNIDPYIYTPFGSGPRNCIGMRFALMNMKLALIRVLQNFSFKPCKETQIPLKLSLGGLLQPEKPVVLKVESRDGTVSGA
Sequence of Cytochrome P450 2C9 (P11712 whole entry): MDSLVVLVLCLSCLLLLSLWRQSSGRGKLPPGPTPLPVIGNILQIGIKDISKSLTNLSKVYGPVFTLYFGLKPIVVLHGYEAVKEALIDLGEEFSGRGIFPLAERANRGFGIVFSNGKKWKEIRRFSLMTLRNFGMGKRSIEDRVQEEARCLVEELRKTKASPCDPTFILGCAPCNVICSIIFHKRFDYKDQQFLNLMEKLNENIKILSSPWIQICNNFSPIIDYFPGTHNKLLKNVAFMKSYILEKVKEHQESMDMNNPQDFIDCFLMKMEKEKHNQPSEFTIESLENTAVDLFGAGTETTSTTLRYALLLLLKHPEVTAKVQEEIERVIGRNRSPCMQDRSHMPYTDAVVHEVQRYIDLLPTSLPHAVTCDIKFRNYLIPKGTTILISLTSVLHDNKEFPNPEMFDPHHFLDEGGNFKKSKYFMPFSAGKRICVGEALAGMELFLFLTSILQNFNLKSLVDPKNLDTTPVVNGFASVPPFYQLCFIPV
Sequence of Cytochrome P450 2D6 (P10635 whole entry): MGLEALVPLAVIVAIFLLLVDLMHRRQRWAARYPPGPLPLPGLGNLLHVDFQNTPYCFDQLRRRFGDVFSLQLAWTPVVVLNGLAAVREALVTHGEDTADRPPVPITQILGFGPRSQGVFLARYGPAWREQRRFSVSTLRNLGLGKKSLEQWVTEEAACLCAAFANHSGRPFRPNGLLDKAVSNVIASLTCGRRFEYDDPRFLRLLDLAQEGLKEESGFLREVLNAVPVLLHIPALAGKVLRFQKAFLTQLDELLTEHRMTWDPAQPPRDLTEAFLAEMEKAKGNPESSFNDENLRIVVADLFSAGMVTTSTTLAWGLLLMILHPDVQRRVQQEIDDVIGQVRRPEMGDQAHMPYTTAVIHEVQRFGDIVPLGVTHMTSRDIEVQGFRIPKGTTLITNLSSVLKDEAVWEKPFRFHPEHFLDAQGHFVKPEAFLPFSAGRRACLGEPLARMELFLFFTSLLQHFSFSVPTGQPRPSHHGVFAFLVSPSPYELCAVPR
Sequence of Cytochrome P450 2C19 (P33261 whole entry): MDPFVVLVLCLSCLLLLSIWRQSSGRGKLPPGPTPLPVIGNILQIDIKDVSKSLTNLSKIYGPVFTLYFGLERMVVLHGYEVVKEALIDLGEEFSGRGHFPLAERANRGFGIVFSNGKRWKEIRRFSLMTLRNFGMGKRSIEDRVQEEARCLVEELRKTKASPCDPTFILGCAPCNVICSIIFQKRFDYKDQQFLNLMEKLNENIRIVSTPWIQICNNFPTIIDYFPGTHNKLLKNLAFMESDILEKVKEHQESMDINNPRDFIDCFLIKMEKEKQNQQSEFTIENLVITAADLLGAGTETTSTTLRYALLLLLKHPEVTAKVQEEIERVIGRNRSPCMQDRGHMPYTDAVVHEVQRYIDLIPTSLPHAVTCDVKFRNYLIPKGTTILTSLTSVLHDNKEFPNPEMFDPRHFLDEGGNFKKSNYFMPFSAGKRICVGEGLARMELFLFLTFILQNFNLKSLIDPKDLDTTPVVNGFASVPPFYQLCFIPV

IC50 (Gamma-secretase)	CLint scaled at 0.2 µM [14]	SMILES	inhibition in vivo at 30 mg/kg (Rattus norvegicus [3])	inhibition in vivo at 30 mg/kg (Rattus norvegicus [6])	other results
29 nM	115 mL/min/kg	CNC(=O)c1ccc(-c2c(C)nc3c(OCc4ccc(-c5ccc(F)cc5)cc4F)cccn23)cn1.Cl	42%	77%	Activity (Mus musculus): Active; Ratio [1]: 121; Kp at 3 h [2]: 0.23; concentration at 3 h [4]: 16 µM; IC50 (Cytochrome P450 2D6): > 10000 nM; inhibition in vivo at 10 mg/kg (Rattus norvegicus [5]): 63%; Kp at 3 h [7]: 0.27; concentration at 3 h [8]: 5.7 µM; Ratio [9]: 196; inhibition in vivo at 10 mg/kg (Rattus norvegicus [10]): 23%; IC50 (Cytochrome P450 1A2): > 10000 nM; Ratio [11]: 561; activity at 20 min (CYP3A4 [12]): 109%; Ratio [13]: 51; Ct [15]: 3.5 nmol/g; IC50 (Cytochrome P450 2C9): > 10000 nM; Ct [16]: 1.5 nmol/g; activity at 20 min (CYP3A4 [17]): 104%; IC50 (Cytochrome P450 2C19): > 10000 nM
99 nM	307 mL/min/kg	CCNC(=O)c1ccc(-c2c(C)nc3c(OCc4ccc(-c5cccc(F)c5)cc4)cccn23)cn1	22%	42%	
> 2000 nM		CCn1sc2cc(-c3c(C)nc4c(OCc5ccc(-c6ccc(F)cc6)cc5)cccn34)ccc2c1=O			
390 nM		CCn1[nH]c2cc(-c3c(C)nc4c(OCc5ccc(-c6ccc(F)cc6)cc5)cccn34)ccc2c1=O			
210 nM		CCNC(=O)c1ccc(-c2c(C)nc3c(OCc4ccc(-c5ccc(C(F)(F)F)cc5)cc4)cccn23)cn1.Cl	4%	40%	CLH ([14]; microsomes, 0.75 h, 0.2 µM): Stable
92 nM	345 mL/min/kg	CCN1Cc2cc(-c3c(C)nc4c(OCc5ccc(-c6ccc(F)cc6)cc5)cccn34)ccc2C1=O	10%	59%	
75 nM	221 mL/min/kg	CCNC(=O)c1ccc(-c2c(C)nc3c(OCc4ccc(-c5ccc(F)cc5)cc4)cccn23)cn1	22%	43%	
37 nM	147 mL/min/kg	CNC(=O)c1ccc(-c2c(C)nc3c(OCc4ccc(-c5ccc(F)cc5)cc4)cccn23)cn1.Cl	40%	68%	Ratio [1]: 193; Kp at 3 h [2]: 0.44; concentration at 3 h [4]: 17 µM; Ratio [11]: 446; Ct [15]: 7.1 nmol/g
61 nM	38 mL/min/kg	CCNC(=O)c1ccc(-c2c(C)nc3c(OCc4ccc(-c5cccc(C(F)(F)F)c5)cc4)cccn23)cn1	15%	62%	
69 nM	167 mL/min/kg	Cc1nc2c(OCc3ccc(-c4ccc(F)cc4)cc3)cccn2c1-c1ccc2c(=O)n(C)oc2c1.Cl	29%	81%	Ratio [1]: 81; Kp at 3 h [2]: 0.27; concentration at 3 h [4]: 21 µM; Ratio [11]: 304; Ct [15]: 5.6 nmol/g
> 2000 nM		CCn1c(=O)c2ccc(-c3c(C)nc4c(OCc5ccc(-c6ccc(F)cc6)cc5)cccn34)cc2n1C			
180 nM	790 mL/min/kg	CCNC(=O)c1ccc(-c2c(C)nc3c(OCc4ccc(-c5ccccc5C(F)(F)F)cc4)cccn23)cn1			
220 nM	> 1000 mL/min/kg	CCNC(=O)c1ccc(-c2c(C)nc3c(OCc4ccc(-c5ccccc5F)cc4)cccn23)cn1			
90 nM	214 mL/min/kg	CCn1oc2cc(-c3c(C)nc4c(OCc5ccc(-c6ccc(F)cc6)cc5)cccn34)ccc2c1=O	20%	63%	
	835 mL/min/kg	CCNC(=O)c1ccc(-c2c(C)nc3c(OCc4ccc(-c5ccccc5)cc4)cccn23)cn1.Cl	13%	28%	Ratio [1]: 23; Kp at 3 h [2]: 0.3; concentration at 3 h [4]: 6.8 µM; Ratio [11]: 75; CLint scaled at 0.2 µM [18]: 227 mL/min/kg; Ct [15]: 2.1 nmol/g
